# Key:
# Format in all cases: functional
# Aspergillus fumigatus = assay: Tested for in vitro antifungal activity against Aspergillus fumigatus ATCC 26430
# How it was run: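 Mould grown in microplates in RPMI1640 buffered at pH 7.0, incubated at 30 °C. MIC is the lowest test-compound concentration that inhibits growth by 80%.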
# Candida albicans [1] = assay: Tested for in vitro antifungal activity against Candida albicans ATCC 24433
# How it was run: (§1)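 Microplate growth assay in RPMI1640 medium buffered at pH 7.0, incubated at 35 °C. MIC is the lowest test-compound concentration that inhibits fungal growth by 80%.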
# Candida albicans [2] = assay: Tested for in vitro antifungal activity against Candida albicans ATCC 24433 in the presence of horse serum (20%)
# How it was run: (§2)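 RPMI1640 medium buffered at pH 7.0, with 20% horse serum added for the incubation. Microplates incubated at 35 °C. MIC is the lowest concentration giving 80% inhibition of fungal growth.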
# Candida albicans [3] = assay: Tested for in vitro antifungal activity against Candida albicans ATCC 64550; how it was run: as §1
# Candida albicans [4] = assay: Tested for in vitro antifungal activity against Candida albicans SANK51486; how it was run: as §1
# Candida albicans [5] = assay: Tested for in vitro antifungal activity against Candida albicans SANK51486 in the presence of horse serum (20%); how it was run: as §2
# Candida albicans [6] = assay: Tested for in vitro antifungal activity against Candida albicans TIMM3164; how it was run: as §1
# Candida parapsilosis = assay: Tested for in vitro antifungal activity against Candida parapsilosis ATCC 90018; conditions: Lodderomyces parapsilosis; how it was run: as §1
# Cryptococcus neoformans = assay: Tested for in vitro antifungal activity against Cryptococcus neoformans TIMM1855
# How it was run: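 Yeast grown in microplates in yeast nitrogen base buffered at pH 7.0, incubated at 35 °C. MIC is the lowest concentration inhibiting growth by 80%.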
# Candida tropicalis = assay: Tested for in vitro antifungal activity against Candida tropicalis ATCC750; how it was run: as §1
# Nakaseomyces glabratus = assay: Tested for in vitro antifungal activity against Candida glabrata ATCC 90030; how it was run: as §1
Structure (SMILES),MIC (Aspergillus fumigatus),MIC (Candida albicans [1]),MIC (Candida albicans [2]),MIC (Candida albicans [3]),MIC (Candida albicans [4]),MIC (Candida albicans [5]),MIC (Candida albicans [6]),MIC (Candida parapsilosis),MIC (Cryptococcus neoformans),MIC (Candida tropicalis),MIC (Nakaseomyces glabratus)
C=C(C)CN1C[C@H](OCC23C[C@@H]4[C@H](C)CC[C@H]4C4(C=O)CC2C=C(C(C)C)C34C(=O)O)O[C@H](C)[C@@H](OC)C1 (stereo not given in full),> 16 µg/mL,0.031 µg/mL,0.5 µg/mL,0.031 µg/mL,0.016 µg/mL,0.25 µg/mL,0.031 µg/mL,> 16 µg/mL,0.25 µg/mL,0.125 µg/mL,0.25 µg/mL
CO[C@H]1CN(Cc2ccc3c(c2)OCO3)C[C@H](OCC23C[C@@H]4[C@H](C)CC[C@H]4C4(C=O)CC2C=C(C(C)C)C34C(=O)O)O[C@@H]1C (stereo not given in full),> 16 µg/mL,0.031 µg/mL,1 µg/mL,0.031 µg/mL,0.016 µg/mL,0.5 µg/mL,0.031 µg/mL,> 16 µg/mL,2 µg/mL,0.25 µg/mL,0.5 µg/mL
CO[C@H]1CN(CC=C(C)C)C[C@H](OCC23C[C@@H]4[C@H](C)CC[C@H]4C4(C=O)CC2C=C(C(C)C)C34C(=O)O)O[C@@H]1C (stereo not given in full),> 16 µg/mL,0.25 µg/mL,2 µg/mL,0.5 µg/mL,0.125 µg/mL,1 µg/mL,0.25 µg/mL,> 16 µg/mL,> 16 µg/mL,2 µg/mL,16 µg/mL
CO[C@H]1CN(CC=C(Cl)Cl)C[C@H](OCC23C[C@@H]4[C@H](C)CC[C@H]4C4(C=O)CC2C=C(C(C)C)C34C(=O)O)O[C@@H]1C (stereo not given in full),> 16 µg/mL,≤ 0.031 µg/mL,2 µg/mL,0.063 µg/mL,≤ 0.031 µg/mL,1 µg/mL,≤ 0.031 µg/mL,> 16 µg/mL,8 µg/mL,0.5 µg/mL,1 µg/mL
CO[C@H]1CN(Cc2ccccc2)C[C@H](OCC23C[C@@H]4[C@H](C)CC[C@H]4C4(C=O)CC2C=C(C(C)C)C34C(=O)O)O[C@@H]1C (stereo not given in full),> 32 µg/mL,≤ 0.063 µg/mL,1 µg/mL,≤ 0.063 µg/mL,≤ 0.063 µg/mL,0.5 µg/mL,0.125 µg/mL,> 32 µg/mL,4 µg/mL,0.25 µg/mL,0.5 µg/mL
COc1ccc(CN2C[C@H](OCC34C[C@@H]5[C@H](C)CC[C@H]5C5(C=O)CC3C=C(C(C)C)C45C(=O)O)O[C@H](C)[C@@H](OC)C2)cc1 (stereo not given in full),> 32 µg/mL,≤ 0.063 µg/mL,1 µg/mL,≤ 0.063 µg/mL,≤ 0.063 µg/mL,0.5 µg/mL,≤ 0.063 µg/mL,> 32 µg/mL,2 µg/mL,0.25 µg/mL,0.25 µg/mL
CO[C@H]1CN(Cc2ccc(SC)cc2)C[C@H](OCC23C[C@@H]4[C@H](C)CC[C@H]4C4(C=O)CC2C=C(C(C)C)C34C(=O)O)O[C@@H]1C (stereo not given in full),> 16 µg/mL,0.063 µg/mL,4 µg/mL,0.125 µg/mL,≤ 0.031 µg/mL,2 µg/mL,0.063 µg/mL,> 16 µg/mL,> 16 µg/mL,0.5 µg/mL,2 µg/mL
CC(C)C1=CC2CC3(C=O)[C@@H]4CC[C@@H](C)[C@H]4CC2(CSC2CCCCC2)C13C(=O)O (stereo not given in full),> 8 µg/mL,0.031 µg/mL,8 µg/mL,0.125 µg/mL,≤ 0.016 µg/mL,4 µg/mL,0.063 µg/mL,> 8 µg/mL,> 8 µg/mL,2 µg/mL,0.031 µg/mL
C/C=C/C=C\C(=O)O[C@H]1[C@H](O)[C@H](OCC23C[C@@H]4[C@H](C)CC[C@H]4C4(C=O)CC2C=C(C(C)C)C34C(=O)O)O[C@H](C)[C@H]1OC (stereo not given in full),> 4 µg/mL,0.5 µg/mL,4 µg/mL,0.5 µg/mL,0.25 µg/mL,,0.5 µg/mL,> 4 µg/mL,0.25 µg/mL,0.5 µg/mL,> 4 µg/mL
CO[C@H]1CN(Cc2ccc(C)cc2)C[C@H](OCC23C[C@@H]4[C@H](C)CC[C@H]4C4(C=O)CC2C=C(C(C)C)C34C(=O)O)O[C@@H]1C (stereo not given in full),> 16 µg/mL,0.063 µg/mL,8 µg/mL,0.125 µg/mL,≤ 0.031 µg/mL,2 µg/mL,0.125 µg/mL,> 16 µg/mL,> 16 µg/mL,1 µg/mL,2 µg/mL
CO[C@H]1CN(Cc2ccc(C#N)cc2)C[C@H](OCC23C[C@@H]4[C@H](C)CC[C@H]4C4(C=O)CC2C=C(C(C)C)C34C(=O)O)O[C@@H]1C (stereo not given in full),> 16 µg/mL,0.063 µg/mL,2 µg/mL,0.063 µg/mL,≤ 0.031 µg/mL,1 µg/mL,0.063 µg/mL,> 16 µg/mL,8 µg/mL,0.5 µg/mL,2 µg/mL
C=C(Br)CN1C[C@H](OCC23C[C@@H]4[C@H](C)CC[C@H]4C4(C=O)CC2C=C(C(C)C)C34C(=O)O)O[C@H](C)[C@@H](OC)C1 (stereo not given in full),> 16 µg/mL,0.031 µg/mL,1 µg/mL,0.031 µg/mL,0.016 µg/mL,0.5 µg/mL,0.031 µg/mL,> 16 µg/mL,0.25 µg/mL,0.125 µg/mL,0.25 µg/mL
COc1cccc(CN2C[C@H](OCC34C[C@@H]5[C@H](C)CC[C@H]5C5(C=O)CC3C=C(C(C)C)C45C(=O)O)O[C@H](C)[C@@H](OC)C2)c1 (stereo not given in full),> 16 µg/mL,0.063 µg/mL,2 µg/mL,0.125 µg/mL,≤ 0.031 µg/mL,2 µg/mL,0.063 µg/mL,> 16 µg/mL,2 µg/mL,0.5 µg/mL,8 µg/mL
CO[C@H]1CN(Cc2ccc(C(F)(F)F)cc2)C[C@H](OCC23C[C@@H]4[C@H](C)CC[C@H]4C4(C=O)CC2C=C(C(C)C)C34C(=O)O)O[C@@H]1C (stereo not given in full),> 32 µg/mL,0.5 µg/mL,32 µg/mL,1 µg/mL,0.25 µg/mL,16 µg/mL,0.5 µg/mL,> 32 µg/mL,> 32 µg/mL,2 µg/mL,8 µg/mL
CO[C@H]1CN(Cc2ccc(Cl)cc2)C[C@H](OCC23C[C@@H]4[C@H](C)CC[C@H]4C4(C=O)CC2C=C(C(C)C)C34C(=O)O)O[C@@H]1C (stereo not given in full),> 32 µg/mL,≤ 0.063 µg/mL,8 µg/mL,≤ 0.063 µg/mL,≤ 0.063 µg/mL,4 µg/mL,≤ 0.063 µg/mL,> 32 µg/mL,4 µg/mL,0.5 µg/mL,1 µg/mL
C=C(Cl)CN1C[C@H](OCC23C[C@@H]4[C@H](C)CC[C@H]4C4(C=O)CC2C=C(C(C)C)C34C(=O)O)O[C@H](C)[C@@H](OC)C1 (stereo not given in full),> 16 µg/mL,0.031 µg/mL,0.5 µg/mL,0.031 µg/mL,0.016 µg/mL,0.5 µg/mL,0.031 µg/mL,16 µg/mL,0.125 µg/mL,0.25 µg/mL,0.125 µg/mL
C=C(Cl)CN1C[C@H](OCC23C[C@@H]4[C@H](C)CC[C@H]4C4(C=O)CC2C=C(C(C)C)C34C(=O)O)O[C@H](C)C1 (stereo not given in full),> 16 µg/mL,0.031 µg/mL,0.5 µg/mL,0.031 µg/mL,0.016 µg/mL,0.25 µg/mL,0.031 µg/mL,8 µg/mL,16 µg/mL,0.125 µg/mL,0.125 µg/mL
C=C(CF)CN1C[C@H](OCC23C[C@@H]4[C@H](C)CC[C@H]4C4(C=O)CC2C=C(C(C)C)C34C(=O)O)O[C@H](C)[C@@H](OC)C1 (stereo not given in full),> 16 µg/mL,≤ 0.031 µg/mL,0.5 µg/mL,≤ 0.031 µg/mL,≤ 0.031 µg/mL,0.5 µg/mL,≤ 0.031 µg/mL,> 16 µg/mL,0.25 µg/mL,0.25 µg/mL,0.5 µg/mL
CO[C@H]1CN(CC2=CCCCC2)C[C@H](OCC23C[C@@H]4[C@H](C)CC[C@H]4C4(C=O)CC2C=C(C(C)C)C34C(=O)O)O[C@@H]1C (stereo not given in full),> 16 µg/mL,0.125 µg/mL,8 µg/mL,0.125 µg/mL,0.063 µg/mL,4 µg/mL,0.125 µg/mL,> 16 µg/mL,8 µg/mL,1 µg/mL,4 µg/mL
C=CCN1C[C@H](OCC23C[C@@H]4[C@H](C)CC[C@H]4C4(C=O)CC2C=C(C(C)C)C34C(=O)O)O[C@H](C)[C@@H](OC)C1 (stereo not given in full),> 16 µg/mL,0.063 µg/mL,0.25 µg/mL,0.063 µg/mL,0.031 µg/mL,0.25 µg/mL,0.063 µg/mL,> 16 µg/mL,> 16 µg/mL,0.5 µg/mL,0.25 µg/mL
C=CCCN1C[C@H](OCC23C[C@@H]4[C@H](C)CC[C@H]4C4(C=O)CC2C=C(C(C)C)C34C(=O)O)O[C@H](C)[C@@H](OC)C1 (stereo not given in full),> 16 µg/mL,0.125 µg/mL,,0.25 µg/mL,0.063 µg/mL,,0.125 µg/mL,> 16 µg/mL,> 16 µg/mL,1 µg/mL,4 µg/mL
OC(Cn1cncn1)(Cn1cncn1)c1ccc(F)cc1F [FLUCONAZOLE],,,,4 µg/mL,,,4 µg/mL,,,,

# Source: ChEMBL document CHEMBL1135162, “Synthesis and evaluation of N-substituted 1,4-oxazepanyl Sordaricins as selective fungal EF-2 inhibitors” (2002)
